The list is not random: actives were taken first. Their share in the collection is about 4.1%.
TAG inh: triacylglycerol accumulation inhibition; 230,000 compounds, 0.66% hits; H9c2 cells, Nile Red lipid (TAG) fluorescence; cells loaded with 200 µM oleic acid; inhibition, % at 12.5 µM;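 active means pattern-corrected inhibition of lipid staining of at least 50% with the nuclear-stain viability signal not falling by more than 50%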
TbMetRS inhib: blocks T. brucei methionyl-tRNA synthetase activity; purified T. brucei MetRS, ATP depletion, Kinase-Glo luminescence; inhibition, % at 11.9 µM; 360,000 compounds, 0.4% hits; AID 624268;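 active means inhibition above a per-plate cutoff of the control wells' mean inhibition plus 3 SD, cut at about 5.5% in these data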
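Material: parasite MetRS enzyme / Replication: singlicate, one well per compound / Signal: luminescence of leftover ATP / Schedule: 2 h aminoacylation at 25 °C after 15 min preincubation / Medium: HEPES-MgCl2-KCl buffer plus DTT, spermine, BSA, pyrophosphatase / Doses: 11.9 µM single point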
AHR act: human AHR activation. AID 2796. P35869. 320,000 compounds, 2.5% hits. AHR-responsive luciferase reporter cells, luminescence. activation, % at 5 µM; in the data active means activation above about 47%
Target sequence (P35869 whole entry, looked up): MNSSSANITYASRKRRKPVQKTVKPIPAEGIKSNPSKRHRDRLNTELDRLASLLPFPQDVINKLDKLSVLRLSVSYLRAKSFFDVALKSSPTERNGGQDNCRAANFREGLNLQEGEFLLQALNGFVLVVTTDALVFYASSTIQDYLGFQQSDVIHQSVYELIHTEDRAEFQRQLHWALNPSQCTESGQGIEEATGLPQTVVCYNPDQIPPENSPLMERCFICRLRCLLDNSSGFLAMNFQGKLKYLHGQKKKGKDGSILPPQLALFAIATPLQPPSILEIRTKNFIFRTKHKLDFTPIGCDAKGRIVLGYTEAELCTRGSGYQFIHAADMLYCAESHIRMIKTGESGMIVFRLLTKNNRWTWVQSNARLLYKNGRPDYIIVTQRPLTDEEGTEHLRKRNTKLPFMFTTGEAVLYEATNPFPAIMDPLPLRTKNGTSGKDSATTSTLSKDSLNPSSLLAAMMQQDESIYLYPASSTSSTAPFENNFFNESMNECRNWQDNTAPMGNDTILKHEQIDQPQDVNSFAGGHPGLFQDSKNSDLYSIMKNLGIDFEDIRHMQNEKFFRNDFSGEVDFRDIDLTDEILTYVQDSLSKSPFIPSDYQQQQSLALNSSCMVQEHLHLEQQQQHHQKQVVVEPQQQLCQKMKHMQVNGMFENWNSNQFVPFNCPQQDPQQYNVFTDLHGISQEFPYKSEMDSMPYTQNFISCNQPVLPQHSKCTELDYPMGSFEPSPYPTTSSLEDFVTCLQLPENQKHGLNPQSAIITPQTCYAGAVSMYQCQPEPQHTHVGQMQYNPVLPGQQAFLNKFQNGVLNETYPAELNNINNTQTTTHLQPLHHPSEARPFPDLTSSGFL
Efflux pump mplx: inhibitors of Candida antifungal efflux pumps expressed in yeast | S. cerevisiae Candida pump triplex, Nile Red efflux | inhibition, % at 10 µM | 330,000 compounds, 0.44% hits;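 active means plate passing quality check with inhibition over a set limit, or well fluorescence over plate mean plus 4 SD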;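 further: Nile Red retained in pooled yeast measured as flow cytometry median fluorescence; higher means more Nile Red kept so more efflux inhibition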
SMARCA2 activ: activators of SMARCA2 function; MG213 cells, MMTV-luciferase reporter, dexamethasone, overnight; activation, % at 9.1 µM; 370,000 compounds, 1% hits; AID 652017; in the data active means activation above about 7.8%
Of the large screens only hits and unclear results are named; the others gave an inactive call.

COc1ccccc1-c1cc2nc(C)cc(C)n2n1	AHR act 49
COc1ccc2c(c1)C(=NNC(=O)c1ccccn1)c1cc(OC)ccc1-2	AHR act 52
Cc1ccc(NC2=Nc3ccccc3N3C2=Nc2c(c(C)nn2-c2ccccc2)C3c2ccc(O)c(O)c2)cc1 (centres undefined)	TAG inh 110 (no result: AHR act, Efflux pump mplx)
O=C(NCCc1ccccc1)c1nc2nc(-c3cccs3)cc(C(F)(F)F)n2n1	AHR act 77.3
CCCONC(=O)Nc1ccccc1[N+](=O)[O-]	AHR act 53.3 (no result: TAG inh)
O=c1[nH]c(Nc2nc3ccccc3o2)nc2c1CCCC2	AHR act 55 (no result: TAG inh)
Cc1cc(=O)c2c(ccc3c(=O)cc(C)[nH]c32)[nH]1	none (no result: TAG inh, TbMetRS inhib, AHR act, Efflux pump mplx)
CCOc1cc2[nH]c(=O)n(CCc3ccc(OC)c(OC)c3)c(=O)c2cc1OCC	TAG inh 58.6
COC(=O)[C@]12C[C@H](CC(=O)N3CCSCC3)C(=O)N(Cc3ccccc3)C1=C[C@H](COCc1ccccc1)O[C@@H]2C	none (no result: TAG inh, TbMetRS inhib, AHR act, Efflux pump mplx)
COCCCn1[nH]c2c3c(ccc2c1=O)C(=O)c1ccccc1C3=O	AHR act 52
COCCCNC(=O)C[C@H]1C[C@@]2(C(=O)OC)C(=C[C@H](C3CCCC3)O[C@@H]2C)N(Cc2cccc3ccccc23)C1=O	none (no result: TAG inh, TbMetRS inhib, AHR act, Efflux pump mplx)
CCN(C[C@@H]1[C@@H](c2ccccc2)[C@H](CO)N1S(C)(=O)=O)C(=O)C1CCC1	none (no result: TAG inh, TbMetRS inhib, AHR act, Efflux pump mplx)
COc1cc(C=C(c2nc3ccccc3s2)c2nc3ccccc3s2)ccc1O	none
O=C(NCc1ccccc1)[C@@H]1CCCN1C(=O)[C@H]1CCCN1C(=O)c1cccc(F)c1	none (no result: TAG inh, TbMetRS inhib, AHR act, Efflux pump mplx)
CC(C)C[C@@H]1COc2cc(F)ccc2S(=O)(=O)N1	none (no result: TAG inh, TbMetRS inhib, AHR act, Efflux pump mplx)
Nc1c2c(nc3ccc(Br)cc13)N(c1ccccc1)CC2	AHR act 76 (no result: TAG inh)
CCCCNS(=O)(=O)c1ccc2nc(SCC(=O)c3ccccc3OC)[nH]c2c1	TbMetRS inhib 13 (no result: TAG inh)
COc1cc(NC(=O)c2cc(C(C)C)on2)c(OC)cc1Cl	AHR act 74.3
Nc1c(Cl)cc(C2=NCCn3c2c2ccc(C(F)(F)F)cc2[n+]3[O-])cc1Cl	AHR act 54
COc1ccc(-c2cn[nH]c2-c2ccc(OCc3ccc([N+](=O)[O-])cc3)cc2O)cc1	AHR act 51.1
O=C(C(=O)N1CCC(CNC(=O)c2ccccc2F)CC1)c1cc2ccccc2o1	none (no result: TAG inh, TbMetRS inhib, AHR act, Efflux pump mplx)
CCCCn1c2ccccc2c2nnc(SCC(=O)NC3=NN=C(c4ccccc4)CS3)nc21	AHR act 61 (no result: TAG inh, TbMetRS inhib)
COc1cc(NC(=O)c2noc3c2CCCC3)c(OC)cc1Cl	AHR act 55.3 (no result: TAG inh, SMARCA2 activ)
CSC(=Cc1ccc(C(=O)c2ccc(C)cc2)n1C)S(C)=O (centres undefined)	none (no result: TAG inh, TbMetRS inhib, AHR act, Efflux pump mplx)
Oc1ccccc1C(Nc1nccs1)c1ccc2cccnc2c1O (centres undefined)	TAG inh 52
COc1ccccc1NC(=O)c1oc2ccccc2c1NC(=O)c1cc(OC)c(OC)c(OC)c1	none (no result: TAG inh)
COc1ccc(Cn2ccc3ccc(-c4ccc5ccn(C(=O)C6CCCCC6)c5c4)cc32)cc1	none (no result: TAG inh, TbMetRS inhib, AHR act, Efflux pump mplx)
CNC(=O)/C(C#N)=C/c1c(N2CCCCCC2)nc2c(C)cccn2c1=O	none (no result: TAG inh)
COc1ccc2oc(C(=O)Nc3nccs3)c(C)c2c1	AHR act 77
Cc1ccc(NC(=O)c2cc3cccc([N+](=O)[O-])c3[nH]2)cc1	AHR act 71
COc1ccc(/C(C)=N/Nc2nccnc2Cl)cc1	SMARCA2 activ 7.9
Nc1nc(NCC2CCCO2)nc(Nc2ccc(Cl)cc2)c1[N+](=O)[O-] (centres undefined)	AHR act 68
Cc1cc(-c2csc(Nc3ccccn3)n2)ccc1F	AHR act 65
Cn1nc(C(F)(F)F)c(C(=O)Nc2ccc(Cl)cc2)c1Cl	none (no result: TAG inh)
Cn1c2ccccc2c2nnc(SCC(=O)Nc3cccc(O)c3)nc21	AHR act 66 (no result: TAG inh)
CCCC(=O)NNC(=O)c1ccoc1C	none
CCc1cc(-c2[nH]ncc2-c2ccc(OC)cc2)c(O)cc1O	none (no result: TAG inh)
C[N+]1=C(N)N[C@@]2(C=C3CCCCC3n3c(=O)n(-c4ccccc4)c(=O)n32)C1 (some centres undefined)	none (no result: TAG inh, TbMetRS inhib, AHR act, Efflux pump mplx)
CCCn1c(NC(=O)c2ccc(C)cc2)nc2ccccc21	AHR act 49
C=C1C(=O)C=C[C@]2(C)C[C@@H]3OC(=O)[C@](C)(O)[C@H]3C[C@@H]12	TAG inh 57
COc1ccc(S(=O)(=O)Nc2c(O)ccc3ccccc23)cc1OC	AHR act 60.5
Cc1ccc(S(=O)(=O)N2CCC(C(=O)NCc3cccs3)CC2)cc1	none (no result: TAG inh, TbMetRS inhib, AHR act, Efflux pump mplx)
Fc1cccc(CNc2ncnc3cc(Cl)ccc23)c1F	AHR act 49 (no result: TAG inh)
Clc1ccc(-c2csc(N3CCc4ccccc4C3)n2)cc1	AHR act 52.1
O=C(N[C@H](C(=O)N1CCC[C@H]1C(=O)NCCc1ccccc1Cl)C1CCCCC1)c1cccs1	none (no result: TAG inh, TbMetRS inhib, AHR act, Efflux pump mplx)
NNc1nc2c(F)cccc2s1	AHR act 67 (no result: TAG inh)
CCOc1ncccc1C(=O)Nc1ccc(F)cc1	none
CCOC(=O)CCS(=O)(=O)c1nc(-c2ccccc2)cc(C(F)(F)F)n1	TAG inh 74 (no result: SMARCA2 activ)
Cc1[nH]c2ccccc2c1/C=C/C(=O)c1ccncc1	AHR act 56
O=C(Nc1cc(NC(=O)c2ccccc2F)ccc1Cl)c1ccccc1	AHR act 79.0 (no result: TAG inh)
COc1ccc(CNS(=O)(=O)c2ccccc2Br)c(OC)c1	none (no result: TAG inh, TbMetRS inhib, AHR act, Efflux pump mplx)
CCOC(=O)C1=NOC(C(=O)Nc2cc(C)cc(C)c2)(C(=O)C2CC2)C1 (centres undefined)	none (no result: TAG inh, TbMetRS inhib, AHR act, Efflux pump mplx)
Nn1c(SCC(=O)NCCC2=CCCCC2)nnc1C(F)(F)F	AHR act 50 (no result: TAG inh, SMARCA2 activ)
Cc1[nH]nc2c1C(c1ccc(F)cc1)N(c1ccccc1)C2=O (centres undefined)	none (no result: TAG inh, TbMetRS inhib, AHR act, Efflux pump mplx)
O=C(O)[C@H](Cc1ccccc1)NC(=O)[C@H]1O[C@@H](n2ccc(=O)[nH]c2=O)[C@H](O)[C@@H]1O	none (no result: TAG inh, TbMetRS inhib, AHR act, Efflux pump mplx)
Cc1cc(C)c(C#N)c(SCc2nc3ccccc3c(=O)[nH]2)n1	AHR act 51.4 (no result: TAG inh)
COC(=O)/C(=C1/Oc2ccc(C(C)(C)C)cc2S1)C(F)(F)F	none (no result: TAG inh)
O=C(CCc1ccccc1)N[C@H]1/C(=N/O)CCC[C@]12C(=O)N(Cc1ccccc1)c1ccccc12	none (no result: TAG inh, TbMetRS inhib, AHR act, Efflux pump mplx)
COCCNC(=O)CSc1nc2ccc(N3CCOCC3)cc2c(=O)n1CCc1ccccc1	AHR act 73 (no result: TAG inh)
Cc1ccc(C)c(NCC(O)c2ccccc2)c1 (centres undefined)	AHR act 52
CNC(=O)c1ccsc1NC(=O)CCS(=O)(=O)c1ccccc1	none
Cn1c(NC(=O)c2cccnc2)nc2ccccc21	AHR act 78
O=C(Nc1cc(Cl)ccc1Cl)c1noc2c1CCCC2	AHR act 75.1
O=C(Nc1ccccn1)Nc1ccccc1[N+](=O)[O-]	AHR act 49.0 (no result: TAG inh)
O=C(Nc1nccs1)C1Cc2ccccc2CN1S(=O)(=O)c1ccc(F)cc1 (centres undefined)	AHR act 64.4
Cc1nn(C)c(C)c1S(=O)(=O)N(CC(=O)Nc1ccc2c(c1)OCO2)c1ccc(C(C)C)cc1	AHR act 56
Cc1c(C(=O)Nc2ccccc2)csc1-c1ccccc1	none (no result: TAG inh)
CCc1cc2c(nc1CC)CCCN2C	none (no result: TAG inh, TbMetRS inhib, AHR act, Efflux pump mplx)
Cn1cncc1C#Cc1c(C=O)[nH]c2ccccc12	AHR act 68 (no result: TAG inh)
Cn1cc(C(=O)N/N=C/c2cc(Br)cs2)c2ccccc21	AHR act 50.3 (no result: TAG inh, TbMetRS inhib, SMARCA2 activ)
CCOc1ccccc1NC(=O)c1cccc(NC(=O)C2CCCC2)c1	AHR act 59.9 (no result: TAG inh)
C[C@@H]1CCCN1c1ccc2c(c1)O[C@H]1CCN(C1)S2(=O)=O	none (no result: TAG inh, TbMetRS inhib, AHR act, Efflux pump mplx)
